{"data": "Experimental data from different studies", "target": "Mitogen-activated protein kinase 13 (MAPK13, Homo sapiens, UniProt O15264)", "Residues used in one study (O15264 1-365)": "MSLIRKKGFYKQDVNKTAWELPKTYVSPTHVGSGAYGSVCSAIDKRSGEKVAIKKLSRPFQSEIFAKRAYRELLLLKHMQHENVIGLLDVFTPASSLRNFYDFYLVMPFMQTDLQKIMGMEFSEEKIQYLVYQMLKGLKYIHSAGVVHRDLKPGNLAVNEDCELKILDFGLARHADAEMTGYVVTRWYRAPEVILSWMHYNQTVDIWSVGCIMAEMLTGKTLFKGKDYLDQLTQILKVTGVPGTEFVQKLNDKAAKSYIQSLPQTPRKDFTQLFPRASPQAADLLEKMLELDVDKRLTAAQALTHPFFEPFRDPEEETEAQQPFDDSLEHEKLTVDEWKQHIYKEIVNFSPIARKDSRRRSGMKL", "note": "Compare with care: the assays were run in different laboratories."}
{"Compound": "CCS(=O)(=O)c1cc2cc(C[C@](O)(CC(C)(C)c3ccc(F)cc3C(N)=O)C(F)(F)F)[nH]c2cn1", "assay": "cell-free assay, competition with immobilised ligand", "setting": "1 µM", "remaining binding": "100%"}
{"Compound": "C[C@@H](c1ccc(-n2cnc3c(N)ncnc32)cc1)N1CCc2nn(C)c(Cc3ccccc3)c2C1=O", "assay": "binding, competition with immobilised ligand", "setting": "0.1 µM", "remaining binding": "83%"}
{"Compound": "NS(=O)(=O)c1cc(NC(=O)C2(c3ccccc3Cl)CC2)ccc1Oc1cccc(Cl)c1", "assay": "cell-free assay, competition with immobilised ligand", "setting": "1 µM", "remaining binding": "88%"}
{"Compound": "O=C(c1ccc(Nc2ncc(Cl)c(-c3cc4ccccc4s3)n2)cc1)N1CCC(N2CCCC2)CC1", "assay": "binding, competition with immobilised ligand", "setting": "1 µM", "remaining binding": "100%"}
{"Compound": "CCN1CCN(Cc2ccc(C(=O)Nc3ccc(C)c(Oc4ccc5c(c4)CC(=O)N5)c3)cc2C(F)(F)F)CC1", "assay": "binding, competition with immobilised ligand", "setting": "1 µM", "remaining binding": "100%"}
{"Compound": "CNC(=O)[C@@H]1CC[C@@H](n2c(-c3ccc4cnccc4c3)nc3ccc(C(=O)NCc4cccc(C(N)=O)c4)cc32)C1", "assay": "binding, competition with immobilised ligand", "setting": "1 µM", "remaining binding": "100%"}
{"Compound": "C[C@@]1(Cc2ccc(C#N)cc2)C(=O)N(c2cc(Cl)cc(Cl)c2)c2ncc(C(=O)NC3(c4nc(C5CCC5)no4)CC3)n21", "assay": "cell-free assay, competition with immobilised ligand", "setting": "1 µM", "remaining binding": "100%"}
{"Compound": "COc1cnc(Nc2cccc(S(N)(=O)=O)c2)nc1N1CCN(c2ccccc2)CC1", "assay": "binding, competition with immobilised ligand", "setting": "1 µM", "remaining binding": "100%"}
{"Compound": "C[C@H]1CCN(c2nccc(-c3cnn4ncccc34)n2)C1", "assay": "binding", "setting": "1 µM", "remaining binding": "83%"}
{"Compound": "CN([C@@H]1CCc2c(CC(=O)O)c3cc(S(C)(=O)=O)ccc3n2C1)S(=O)(=O)c1ccc(F)cc1", "assay": "cell-free assay, competition with immobilised ligand", "setting": "1 µM", "remaining binding": "68%"}
{"Compound": "F[C@@H]1CCN(c2nccc(-c3cnn4ncccc34)n2)C1", "assay": "binding", "setting": "1 µM", "remaining binding": "67%"}
{"Compound": "Cc1c[nH]c2nccc(Oc3c(F)cc(Nc4cc(Cl)nc(N)n4)cc3F)c12", "assay": "cell-free assay, competition with immobilised ligand", "setting": "0.1 µM", "remaining binding": "89%"}
{"Compound": "CN(C)c1ncc(F)c(-c2cnn3ncccc23)n1", "assay": "binding", "setting": "1 µM", "remaining binding": "96%"}
{"Compound": "O=C(c1ccc(Nc2nccc(-c3cc4ccccc4s3)n2)cc1)N1CCC(N2CCCC2)CC1", "assay": "binding, competition with immobilised ligand", "setting": "1 µM", "remaining binding": "100%"}
{"Compound": "CN(C)c1nccc(-c2cnn3ncccc23)n1", "assay": "binding", "setting": "1 µM", "remaining binding": "100%"}
{"Compound": "O=C(O)[C@H]1[C@H](Cn2nnc3ccccc3c2=O)CC[C@@H]1C(=O)c1ccc(OCCC2CCOCC2)cc1", "assay": "cell-free assay, competition with immobilised ligand", "setting": "1 µM", "remaining binding": "97%"}
{"Compound": "CN(CCCC(F)(F)F)c1nccc(-c2cnn3ncccc23)n1", "assay": "binding", "setting": "1 µM", "remaining binding": "100%"}
{"Compound": "O=C(NCCCN1CCOCC1)c1ccc(Nc2ncc(Cl)c(-c3ccc(Cl)s3)n2)cc1", "assay": "binding, competition with immobilised ligand", "setting": "1 µM", "remaining binding": "100%"}
{"Compound": "COc1ccnn2ncc(-c3ccnc(N(C)C)n3)c12", "assay": "binding", "setting": "1 µM", "remaining binding": "100%"}
{"Compound": "CS(=O)(=O)N1CCCC(NC(=O)[C@H](CCC2CCCCC2)NC(=O)c2ccc(CNC(=O)c3cnc4ccccn34)cc2)C1 (stereo partly shown)", "assay": "cell-free assay, competition with immobilised ligand", "setting": "0.1 µM", "remaining binding": "100%"}
{"Compound": "N[C@H]1CCN(c2nccc(-c3cnn4ncccc34)n2)C1", "assay": "binding", "setting": "1 µM", "remaining binding": "84%"}
{"Compound": "O=C(Nc1c[nH]nc1C(=O)NC1CCNCC1)c1cc(F)cc(F)c1", "assay": "binding, competition with immobilised ligand", "setting": "1 µM", "remaining binding": "92%"}
